Data on 15 molecules can be found in ChEMBL document CHEMBL2086327, “A click chemistry approach to pleuromutilin derivatives, part 2: conjugates with acyclic nucleosides and their ribosomal binding and antibacterial activity” (2012).

For test [1], the system named is Nucleic Acid. In words: Binding affinity to Escherichia coli 23S rRNA U2585 assessed as degree of protection against CMCT at 50 uM by Chemical footprinting analysis relative to control. In kind it is nucleic-acid assay. The procedure, abridged: (§1)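 Ribosomes came from E. coli MRE600 grown in LB, lysed and purified on sucrose gradients. They were incubated with drug at 5 or 50 μM and then modified with CMCT. Read-out was primer extension with a Cy5-labeled primer, gel electrophoresis and laser scanning. Band intensity with drug is given relative to no-drug control, after subtracting background from unmodified samples (1.00 = no protection, 0 = full protection). Values are means of at least two experiments.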

The subject of test [2] is Nucleic Acid. In words: Binding affinity to Escherichia coli 23S rRNA U2506 assessed as degree of protection against CMCT at 50 uM by Chemical footprinting analysis relative to control. In kind it is nucleic-acid assay. The procedure, abridged:
as §1

The subject of a further test is Escherichia coli. In words: Antibacterial activity against Escherichia coli AS19 after 24 hrs by microtitre plate reader. In kind it is functional. Conditions: AS19, 24 h. In short, it runs like this: (§2)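 Microtiter broth dilution. Media: E. coli AS19 in LB; B. subtilis 168 in 25% BHI/75% LB/0.05% Tween; L. innocua in 50% BHI/50% LB. Overnight cultures started from single colonies were diluted to OD450 0.01 and mixed 1:1 with 2-fold drug dilutions (0.125–32 μg/mL). Growth was read as OD450. MIC is the lowest concentration giving complete growth inhibition (E. coli read at 24 h).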

The subject of test [3] is Nucleic Acid. In words: Binding affinity to Escherichia coli 23S rRNA U2506 assessed as degree of protection against CMCT at 5 uM by Chemical footprinting analysis relative to control. In kind it is nucleic-acid assay. The procedure, abridged:
as §1

The next test concerns Listeria innocua. In words: Antibacterial activity against Listeria innocua after 24 hrs by microtitre plate reader. In kind it is functional. The procedure, abridged: as §2
For a further test, the system named is Bacillus subtilis. In words: Antibacterial activity against Bacillus subtilis 168 after 12 hrs by microtitre plate reader. In kind it is functional. To be noted: Bacillus subtilis, 168, 12 h. The procedure, abridged:
as §2

The test system of test [4] is Nucleic Acid. In words: Binding affinity to Escherichia coli 23S rRNA U2585 assessed as degree of protection against CMCT at 5 uM by Chemical footprinting analysis relative to control. In kind it is nucleic-acid assay. In short, it runs like this:
as §1

Each structure is given as a SMILES string. ≈ marks a conversion by molar mass, not a printed value.

With `C=C[C@]1(C)C[C@@H](OC(=O)Cn2cc(/C=C/Cn3cc(C)c(=O)[nH]c3=O)nn2)[C@]2(C)[C@H](C)CC[C@]3(CCC(=O)[C@H]32)[C@@H](C)[C@@H]1O`, the Ratio in the test with Nucleic Acid [1] turned out to be 0.21; with Nucleic Acid [2], 0.06; with Nucleic Acid [3], 0.18; in the test with Nucleic Acid [4], 0.39. Besides, the figures for the MIC with Escherichia coli, against Listeria innocua and against Bacillus subtilis were at least 32 µg/mL, above 32 µg/mL and above 32 µg/mL, respectively.

Take `C=C[C@]1(C)C[C@@H](OC(=O)Cn2cc(-c3cccc(-n4cnc5c(N)ncnc54)c3)nn2)[C@]2(C)[C@H](C)CC[C@]3(CCC(=O)[C@H]32)[C@@H](C)[C@@H]1O`: the Ratio in the test with Nucleic Acid [1] was determined as 0.07; in the test with Nucleic Acid [2] it was 0.06; in the test with Nucleic Acid [3] it was 0.06; in the test with Nucleic Acid [4], 0.1. Besides, the MIC (commonly the smallest concentration in the dilution series that meets the test's criterion for growth inhibition) is 1 µg/mL (≈ 1.57 µM) in the test with Escherichia coli, above 32 µg/mL against Listeria innocua and 8 µg/mL (≈ 12.5 µM) in the test on Bacillus subtilis.

On to `C=C[C@]1(C)C[C@@H](OC(=O)CSCCN(CC)CC)[C@]2(C)[C@H](C)CC[C@]3(CCC(=O)[C@H]32)[C@@H](C)[C@@H]1O` [TIAMULIN], for which the Ratio in the test on Nucleic Acid [1] amounted to 0.5; in the test with Nucleic Acid [2] it was 0.03; in the test with Nucleic Acid [3] it was 0.07; in the test with Nucleic Acid [4], 0.54. In addition, the values for the MIC in the test on Escherichia coli, against Listeria innocua and in the test with Bacillus subtilis were 0.5 µg/mL (≈ 1.01 µM), above 32 µg/mL and above 32 µg/mL, respectively.

In the case of `C=C[C@]1(C)C[C@@H](OC(=O)Cn2cc(CCCn3cnc4c(N)ncnc43)nn2)[C@]2(C)[C@H](C)CC[C@]3(CCC(=O)[C@H]32)[C@@H](C)[C@@H]1O`, the Ratio with Nucleic Acid [1] worked out at 0.17; in the test on Nucleic Acid [2] it was 0.05; in the test on Nucleic Acid [3], 0.13; in the test with Nucleic Acid [4], 0.23. Besides, the MIC is 8 µg/mL (≈ 13.2 µM) in the test on Escherichia coli, above 32 µg/mL in the test with Listeria innocua and above 32 µg/mL against Bacillus subtilis.

Take `C=C[C@]1(C)C[C@@H](OC(=O)Cn2cc(COCc3ccccc3)nn2)[C@]2(C)[C@H](C)CC[C@]3(CCC(=O)[C@H]32)[C@@H](C)[C@@H]1O`: the Ratio was 0.41 in the test with Nucleic Acid [1], 0.08 in the test on Nucleic Acid [2], 0.3 in the test with Nucleic Acid [3] and 0.5 in the test on Nucleic Acid [4]. In addition, the MIC with Escherichia coli, against Listeria innocua and against Bacillus subtilis was above 32 µg/mL in each case.

Take `C=C[C@]1(C)C[C@@H](OC(=O)CO)[C@]2(C)[C@H](C)CC[C@]3(CCC(=O)[C@@H]32)[C@@H](C)[C@@H]1O` [PLEUROMUTILIN]: the Ratio in the test with Nucleic Acid [1] came out at 0.8; with Nucleic Acid [2], 0.08; in the test on Nucleic Acid [3], 0.28; in the test on Nucleic Acid [4], 0.89. Moreover, the MIC in the test on Escherichia coli was 1 µg/mL (≈ 2.64 µM); in the test with Listeria innocua, above 32 µg/mL; against Bacillus subtilis it was 32 µg/mL (≈ 84.5 µM).

Take `C=C[C@]1(C)C[C@@H](OC(=O)CSC(C)(C)CNC(=O)[C@H](N)C(C)C)[C@]2(C)[C@H](C)CC[C@]3(CCC(=O)[C@H]32)[C@@H](C)[C@@H]1O` [VALNEMULIN]: the Ratio was determined as 0.16 in the test with Nucleic Acid [1], 0.04 in the test on Nucleic Acid [2], 0.05 in the test with Nucleic Acid [3] and 0.15 in the test with Nucleic Acid [4]. Also, the MIC was below 0.125 µg/mL in the test with Escherichia coli, 1 µg/mL (≈ 1.77 µM) in the test on Listeria innocua and 2 µg/mL (≈ 3.54 µM) in the test on Bacillus subtilis.

Regarding `C=C[C@]1(C)C[C@@H](OC(=O)Cn2cc(/C=C/Cn3cnc4c(N)ncnc43)nn2)[C@]2(C)[C@H](C)CC[C@]3(CCC(=O)[C@H]32)[C@@H](C)[C@@H]1O`, the Ratio came out at 0.16 in the test on Nucleic Acid [1], 0.05 in the test on Nucleic Acid [2], 0.1 in the test on Nucleic Acid [3] and 0.29 in the test with Nucleic Acid [4]. The MIC in the test with Escherichia coli was 8 µg/mL (≈ 13.3 µM); in the test on Listeria innocua, above 32 µg/mL; in the test on Bacillus subtilis, 16 µg/mL (≈ 26.5 µM).

On to `C=C[C@]1(C)C[C@@H](OC(=O)Cn2cc(COCCn3cc(C)c(=O)[nH]c3=O)nn2)[C@]2(C)[C@H](C)CC[C@]3(CCC(=O)[C@H]32)[C@@H](C)[C@@H]1O`, for which the Ratio in the test on Nucleic Acid [1] was found to be 0.24; in the test on Nucleic Acid [2] it was 0.08; in the test on Nucleic Acid [3], 0.28; in the test on Nucleic Acid [4], 0.43. In addition, the MIC was at least 32 µg/mL against Escherichia coli, above 32 µg/mL in the test with Listeria innocua and above 32 µg/mL against Bacillus subtilis.

For the molecule `C=C[C@]1(C)C[C@@H](OC(=O)Cn2cc(C[C@@H]3[C@H](O)[C@@H](CO)O[C@H]3n3ccc(=O)[nH]c3=O)nn2)[C@]2(C)[C@H](C)CC[C@]3(CCC(=O)[C@H]32)[C@@H](C)[C@@H]1O`, the Ratio in the test on Nucleic Acid [1] stood at 0.26; in the test on Nucleic Acid [2] it was 0.09; with Nucleic Acid [3] it was 0.31; in the test with Nucleic Acid [4] it was 0.46. The MIC against Escherichia coli, with Listeria innocua and in the test on Bacillus subtilis was above 32 µg/mL throughout.

Consider `C=C[C@]1(C)C[C@@H](OC(=O)Cn2cc(COCn3cc(C)c(=O)[nH]c3=O)nn2)[C@]2(C)[C@H](C)CC[C@]3(CCC(=O)[C@H]32)[C@@H](C)[C@@H]1O`, for which the Ratio turned out to be 0.22 with Nucleic Acid [1], 0.07 with Nucleic Acid [2], 0.23 with Nucleic Acid [3] and 0.37 in the test on Nucleic Acid [4]. Also, the MIC in the test with Escherichia coli, in the test with Listeria innocua and with Bacillus subtilis was above 32 µg/mL throughout.

For the molecule `C=C[C@]1(C)C[C@@H](OC(=O)Cn2ccnn2)[C@]2(C)[C@H](C)CC[C@]3(CCC(=O)[C@H]32)[C@@H](C)[C@@H]1O`, the Ratio in the test with Nucleic Acid [1] is 0.42; in the test on Nucleic Acid [2], 0.18; with Nucleic Acid [3], 0.48; in the test with Nucleic Acid [4], 0.66. The MIC is 16 µg/mL (≈ 37.2 µM) in the test with Escherichia coli, above 32 µg/mL in the test with Listeria innocua and above 32 µg/mL in the test on Bacillus subtilis.

`C=C[C@]1(C)C[C@@H](OC(=O)Cn2cc(COCn3cnc4c(N)ncnc43)nn2)[C@]2(C)[C@H](C)CC[C@]3(CCC(=O)[C@H]32)[C@@H](C)[C@@H]1O`: the Ratio was found to be 0.22 in the test on Nucleic Acid [1], 0.06 in the test with Nucleic Acid [2], 0.21 in the test on Nucleic Acid [3] and 0.37 in the test on Nucleic Acid [4]. Besides, the MIC against Escherichia coli, in the test on Listeria innocua and in the test on Bacillus subtilis was above 32 µg/mL each time.

In the case of `C=C[C@]1(C)C[C@@H](OC(=O)Cn2cc(-c3ccc(-n4cnc5c(N)ncnc54)cc3)nn2)[C@]2(C)[C@H](C)CC[C@]3(CCC(=O)[C@H]32)[C@@H](C)[C@@H]1O`, the Ratio in the test on Nucleic Acid [1] was found to be 0.22; in the test with Nucleic Acid [2] it was 0.08; with Nucleic Acid [3], 0.18; with Nucleic Acid [4], 0.4. In addition, the MIC against Escherichia coli, against Listeria innocua and in the test on Bacillus subtilis was above 32 µg/mL throughout.

For the molecule `C=C[C@]1(C)C[C@@H](OC(=O)Cn2nncc2CCCn2cnc3c(N)ncnc32)[C@]2(C)[C@H](C)CC[C@]3(CCC(=O)[C@H]32)[C@@H](C)[C@@H]1O`, the Ratio in the test with Nucleic Acid [1] turned out to be 0.16; in the test with Nucleic Acid [2], 0.04; in the test on Nucleic Acid [3], 0.09; with Nucleic Acid [4], 0.19. In addition, the MIC in the test with Escherichia coli was 16 µg/mL (≈ 26.5 µM); against Listeria innocua, above 32 µg/mL; with Bacillus subtilis, above 32 µg/mL.
